Data from paper PMC3962999 (The Biochemical journal, 2011).
Residue numbers refer to the chain shown, from its start.

Tests used:
[1] = biological target: T1, PBD2 (PPIP5K2) (Homo sapiens, UniProt O43314); test: SPR equilibrium binding to immobilized lipid vesicles, PBD2; conditions: SPR, in words
T1 sequence (O43314 371-901 isoform O43314-2): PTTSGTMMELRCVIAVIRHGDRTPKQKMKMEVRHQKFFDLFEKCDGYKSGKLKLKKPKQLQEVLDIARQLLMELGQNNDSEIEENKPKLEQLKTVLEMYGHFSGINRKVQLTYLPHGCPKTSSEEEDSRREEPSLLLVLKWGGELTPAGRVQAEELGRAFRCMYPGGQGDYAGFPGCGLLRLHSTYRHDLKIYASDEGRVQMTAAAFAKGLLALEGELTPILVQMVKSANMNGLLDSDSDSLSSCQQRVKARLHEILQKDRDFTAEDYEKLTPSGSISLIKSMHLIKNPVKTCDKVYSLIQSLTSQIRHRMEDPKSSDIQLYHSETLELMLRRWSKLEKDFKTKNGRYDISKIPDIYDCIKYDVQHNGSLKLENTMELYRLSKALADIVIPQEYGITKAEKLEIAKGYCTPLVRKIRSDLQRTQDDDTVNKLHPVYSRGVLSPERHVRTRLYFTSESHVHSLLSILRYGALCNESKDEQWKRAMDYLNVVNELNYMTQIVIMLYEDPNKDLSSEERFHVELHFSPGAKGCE
Summary of the method: (§1)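 Large unilamellar vesicles (PtdCho/PtdE/test phosphoinositide 77:20:3) were captured on an L1 chip to 5000 RU. Signals were corrected against phosphoinositide-free vesicles. Kd came from nonlinear fitting of Req = Rmax/(1+Kd/C). Concentrations were: GRP-1 PH domain 2.5–125 nM; PBD1 on PtdIns(3,4,5)P₃ 5–150 nM; bisphosphate vesicles 75–1900 nM.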

[2] = biological target: T2, PBD1 (PPIP5K1) (Homo sapiens, UniProt Q6PFW1); test: SPR equilibrium binding to immobilized lipid vesicles, PBD1; conditions: SPR, in words
T2 sequence (Q6PFW1 382-917): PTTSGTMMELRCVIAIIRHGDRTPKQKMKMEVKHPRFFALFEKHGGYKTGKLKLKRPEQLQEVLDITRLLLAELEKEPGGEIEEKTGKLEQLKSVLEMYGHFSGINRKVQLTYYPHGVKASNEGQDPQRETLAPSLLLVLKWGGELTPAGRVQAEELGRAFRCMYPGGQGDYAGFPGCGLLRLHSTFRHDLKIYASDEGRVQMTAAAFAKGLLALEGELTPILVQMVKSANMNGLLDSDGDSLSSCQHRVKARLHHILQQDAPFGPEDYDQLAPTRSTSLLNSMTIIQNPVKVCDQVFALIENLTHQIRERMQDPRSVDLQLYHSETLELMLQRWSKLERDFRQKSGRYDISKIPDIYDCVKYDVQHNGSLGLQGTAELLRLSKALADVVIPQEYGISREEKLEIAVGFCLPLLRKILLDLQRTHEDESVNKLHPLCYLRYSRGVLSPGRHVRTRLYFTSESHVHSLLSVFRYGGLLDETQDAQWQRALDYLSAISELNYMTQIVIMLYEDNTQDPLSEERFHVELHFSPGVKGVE
Summary of the method: as §1

[3] = biological target: T3, PBD1R417A (Homo sapiens, UniProt Q6PFW1, R417A); test: SPR equilibrium binding, PBD1 R417A mutant; conditions: results not shown
T3 sequence (Q6PFW1 382-917 R417A): T2 sequence (Q6PFW1 382-917) with R36A

- binding to PBD2 [1]: relatively weakly
- binding to PBD1 [2]: significantly weaker ligands
- binding to PBD1 R417A [3]: eliminated all detectable binding
Substance: PtdIns(4,5)P2
